Results on 2 molecules are retold here after PMC7523912 (ACS applied bio materials, 2019).

By koff is commonly meant a measure of how fast the partners let go of each other. A higher koff goes with fast dissociation. As usually defined, the kon is the second-order rate constant of association.

Data set [1] deals with PDGF-BB mediated proliferation of normal human lung fibroblasts (NHLF). The data set can be described thus: Inhibition of PDGF-BB mediated proliferation assay. The class given is cell-based. Particulars: PDGF-BB only samples, CyQuant. Summed up: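 NHLF at passage 3–4 were grown in DMEM with 10% FBS and 1% penicillin/streptomycin. Cells were seeded at 10,000/well, recovered overnight, then starved 6 h in 0.5% FBS. PDGF-BB was given as 1:2 serial dilutions from 100 to 1.56 ng/mL, alone or with 500 nM free aptamer, 100 μM diluent PA, or apt-PAN (500 nM aptamer-PA, 100 μM total PA). CyQuant Direct was read at 24 and 48 h, normalised to growth-factor-only wells, with three independent experiments, mean ± SD.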

The conditions of data set [2]: no reference or method printed; cited from earlier work.
The target of data set [3] is platelet-derived growth factor-BB (UniProt P01127 82-190). The data set can be described thus: BLI. In general terms: In BLI a coated tip is dipped into the sample, and binding shifts an interference pattern.

*: point of attachment. Palmitoyl = CCCCCCCCCCCCCCCC(=O)*

Sequence of platelet-derived growth factor-BB (P01127 82-190): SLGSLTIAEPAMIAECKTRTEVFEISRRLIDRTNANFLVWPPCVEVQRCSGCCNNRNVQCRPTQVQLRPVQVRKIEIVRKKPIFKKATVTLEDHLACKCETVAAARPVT

As to “PDGF-BB: Platelet derived growth factor-BB”, the “increase in total DNA, after 48 hours” value in data set [1] is on record as “more than two-fold”. For the same molecule, in data set [2], the isoelectric point is recorded as 9.8.

In data set [3], Palmitoyl-VVVAAAEEE-NH2 [diluent peptide amphiphile (palmitoyl-V3A3E3), as self-assembled nanofibers] displayed a koff of 0.000498 s⁻¹ and a kon of 1080 M⁻¹ s⁻¹.
